Assay outcomes from PubChem BioAssay.
Only some compounds are listed: those with a hit (about 12% of all), similar ones and a draw of the others.
Diaph inh CS: inhibits diaphorase or chemically oxidizes, flagging diaphorase assay artifacts; inhibition, % at 20 µM; diaphorase resazurin-to-resorufin fluorescence, NADH, 16 min; bacterial (C. kluyveri) enzyme, not human; actives 0.69% (n = 190,000);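 active = primary screen inhibition at 20 µM above a set limit, cut at about 50% in these data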
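Test system: Clostridium kluyveri diaphorase enzyme / Quantity: diaphorase at 0.14 U/mL in enzyme working solution / Incubation: 16-min room-temperature incubation before reading / Benchmarks: NADH-free wells as positive control, DMSO-only neutral wells / Signal: resorufin fluorescence 544/590 nm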
WT yeast gro inh: growth inhibition of WT yeast, mitochondrial fusion screen. mitochondrial fusion phenotypic screen, WT strain. inhibition, % at 10 µM. actives 2.1% (n = 190,000). AID 1362; in the data active = inhibition above about 58%; tested in S. cerevisiae
Diaphorase act: diaphorase activation or chemical reduction counter-screen | Diaphorase/resazurin coupled assay, resorufin fluorescence, 16 min; active compounds read high; 1 = vehicle wells, 0 = NADH-free wells | activation factor at 20 µM | actives 0.005% (n = 190,000) | AID 1229;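 active = diaphorase activity raised at least twofold by the compound at 20 µM; inactive = activation factor below 2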
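Material: purified diaphorase enzyme from Clostridium kluyveri; Also added: 0.114 mM NADH and 0.1 mM resazurin, final amounts; Doses: single compound dose of 20 µM, 1% DMSO final; Times: 16 min enzyme reaction, ambient temperature; Detection: resorufin fluorescence, excitation 544 nm, emission 590 nm; Measure: increased resorufin signal from activators or reducing compounds.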
ROMK mod: human ROMK K+ channel modulation, primary screen | P48048 | Tet-inducible ROMK, thallium flux fluorescence; actives lie on both sides | B-score at 10 µM | actives 2% (n = 130,000);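 active = signal ratio slope over the read window, or its plate-corrected B-score, at least 3 SD from the plate mean, either direction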;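 note: B-score of the F/F0 ratio slope over 7 to 12 s after thallium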
Lmaj promast: reduces viability of Leishmania major promastigotes. resazurin fluorescence viability. inhibition, % at 10 µM. actives 9% (n = 200,000); in the data active = inhibition above about 50%;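 note: promastigotes grown with compound for 44 hours at 28 °C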
KCC2 mod: modulators of human KCC2 chloride dependent transport; Q9H2X9; KCC2 cells, thallium flux FluoZin-2 fluorescence; B-score of Tl+ flux slope (higher = more flux/activation; lower = inhibition) at 10 µM; actives 2.2% (n = 190,000);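 active = thallium flux slope and its plate-corrected score both differing from the plate sample mean at a set confidence after two filtering rounds, in either direction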;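 note: slope of fluorescence scaled to starting intensity during 10 to 20 s after thallium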
A number is an active result; – = inactive; · = no result given.

SMILES	Diaph inh CS	WT yeast gro inh	Diaphorase act	ROMK mod	Lmaj promast	KCC2 mod
CCCC(=O)Nc1cc(-c2cn3cccnc3n2)ccc1OC	–	–	–	·	63	–
O=C1CCCN1CCCNc1ncnc2sccc12	–	–	–	–	–	–
COc1ccc(-n2c(SCC(=O)Nc3ccc([N+](=O)[O-])cc3OC)nc3ccccc32)cc1	–	–	–	–	–	–
Cc1cccc(C(=O)NNC(=O)c2ccc(Br)cc2)c1	–	–	–	·	–	·
CCCc1cc(C(=O)Nc2cccc(Cl)c2)no1	–	–	–	·	–	–
CCOC(=O)c1c(C)nc2c(c1-c1cc(OC)ccc1OC)C(=O)c1ccccc1-2	–	–	–	·	–	·
COC(=O)c1cn(C(=O)c2ccc(C)cc2C)c2ccccc12	–	61	–	–	–	–
c1cncc(C(c2nnnn2C2CCCC2)N2CCCC2)c1 (stereo not given)	–	–	–	–	–	–
COc1cc(/C=N/n2cnnc2)ccc1OCCSc1ccc(C)cc1	–	–	–	·	55	·
O=C(/C=C/c1ccncc1)c1ccc(NC(=O)c2ccccc2F)cc1	–	–	–	–	100	–
CCOC(=O)C1CCN(Cc2cn(C)nc2-c2ccc(Oc3ccccc3)cc2)CC1	–	–	–	–	79	·
O=C(Nc1ccc(Cl)cc1)Nc1ccccc1C(=O)O	·	–	·	–	–	–
Cc1noc(C)c1S(=O)(=O)N1CCCC(C(=O)c2cccc(OC(C)C)c2)C1 (stereo not given)	–	–	–	–	55.7	–
CSc1ncc(CN2CCN(C3CCCCC3)C(CCO)C2)cn1 (stereo not given)	–	–	–	–	–	–
CCOc1ccccc1NC(=O)c1cccc(S(=O)(=O)N(Cc2ccccc2)c2ccccc2OC)c1	–	–	–	·	86	–
CN(C1CCCCC1)S(=O)(=O)c1ccc(NC(=O)c2ccc(Br)o2)cc1	–	–	–	–	57.0	–
COc1ccccc1NC(=O)c1ccc(-n2cccn2)nc1	–	–	–	·	–	–
COc1ccc(CC(=O)N(Cc2cc3cc(OC)ccc3[nH]c2=O)C(C)C)cc1	–	–	–	·	94.0	·
CN(C)CCCOc1cccc(Cl)c1	–	–	–	–	–	–
O=C(CN(Cc1ccccc1)S(=O)(=O)c1ccc2c(c1)OCCO2)N/N=C/c1cccc(Br)c1	–	–	–	–	80.2	–
CCn1c(C)c(C)c2cc(C(=O)Nc3cccc(Cl)c3)ccc21	–	–	–	–	62.2	–
O=C(NCCN1C(=O)S/C(=C\c2cccs2)C1=O)[C@H](Cc1ccccc1)N1C(=O)c2ccccc2C1=O	–	–	–	–	–	–
COc1ccc(N(CC(=O)NCCC2=CCCCC2)S(=O)(=O)c2ccc(C)cc2)cc1OC	–	–	–	–	85.5	–
CC1CCC(NC(=O)c2cnccn2)CC1 (stereo not given)	–	–	–	–	–	–
CCOC(=O)c1cc2sccc2n1CC(=O)N1CCCc2ccccc21	–	–	–	–	91.7	–
SMILES	Diaph inh CS	WT yeast gro inh	Diaphorase act	ROMK mod	Lmaj promast	KCC2 mod
NNC(=S)NCCc1ccccc1	–	–	–	–	–	–
CC(=O)Nc1ccc(C(=O)OCC(=O)Nc2ccccc2Sc2ccccc2)cc1	–	83.0	–	–	–	–
CC(C)[C@H](NS(=O)(=O)c1ccc2c(c1)OCCO2)C(=O)OCC(=O)Nc1cccc(Cl)c1Cl	–	–	–	·	–	–
CCn1c2ccccc2c2nnc(SCC(N)=O)nc21	–	–	–	–	–	–
Clc1ccc(OCCCn2cncn2)cc1Cl	–	–	–	·	100	–
c1ccc(Oc2cccc(OCCCCN3CCCC3)c2)cc1	–	–	–	–	99.1	–
CCCn1nc(NC(=O)C2CCCO2)c2cc3cccc(C)c3nc21 (stereo not given)	·	·	·	·	·	–
O=C(Nc1nnc(C2CC2)o1)c1ccc(S(=O)(=O)N2CCc3ccccc3C2)cc1	–	64	–	–	–	–
CS(=O)(=O)NCCNC(=O)c1cc(OCC(F)(F)F)ccc1OCC(F)(F)F	–	–	–	–	–	–
N#Cc1cccc(NC(=O)NCCc2c[nH]c3ccccc23)c1	–	–	–	–	90	–
O=C1c2cccc3cccc(c23)C(=O)N1CC1CCN(CC(O)COCc2ccc3c(c2)OCO3)CC1 (stereo not given)	–	–	–	–	90	–
O=C(c1ccccn1)N(c1ccccc1)C1(C(=O)NC2CCCCC2)CCCCC1	–	–	–	–	–	–
OC(CNCc1ccco1)Cn1c2ccc(Br)cc2c2cc(Br)ccc21 (stereo not given)	–	–	–	–	–	–
O=C(NNC1=Nc2cccc3cccc1c23)c1ccccc1Br	–	–	–	·	52.7	–
CNCc1ccccc1Sc1ccc(O)c(O)c1	63	–	–	·	–	–
CN(C1=C(NC(=O)c2ccccc2)C(=O)c2ccccc2C1=O)C1CCS(=O)(=O)C1 (stereo not given)	59	–	–	·	99	–
COC(=O)Nc1ccc2c(c1)N(C(=O)CCN1CCN3CCCC3C1)c1ccccc1S2 (stereo not given)	–	–	–	·	70.7	–
COC(=O)c1ccccc1NC(=S)NC(=O)c1ccc(C)cc1	–	–	–	·	–	11
Nc1ccccc1C(=O)NCc1ccc(Cl)cc1	–	–	–	–	–	–
Clc1ccc(OCCN2CCOCC2)cc1Cl	–	–	–	·	86	–
Cn1nc(-c2ccccc2)c(N2CCCCC2)cc1=O	–	–	–	–	–	–
CC(=O)NC1C(Oc2ccc3c(C)cc(=O)oc3c2)OC(COC(C)=O)C(OC(C)=O)C1OC(C)=O (stereo not given)	–	–	–	–	–	–
COc1ccc(-c2cc(-c3ccc(OC)cc3)c(C#N)c(SC)n2)cc1	–	–	–	·	–	–
Clc1ccc2nc(-c3ccccn3)c(Nc3ccc4c(c3)OCO4)n2c1	–	72.9	–	–	99.9	–
COc1ccc(C2=NOC(Cn3c(Cc4ccc(Cl)cc4)nc4c3c(=O)n(C)c(=O)n4C)C2)cc1 (stereo not given)	–	–	–	–	64	–
SMILES	Diaph inh CS	WT yeast gro inh	Diaphorase act	ROMK mod	Lmaj promast	KCC2 mod
Cn1c(SCc2cccc(Cl)c2)nc(C(F)(F)F)cc1=O	–	–	–	·	–	–
S=c1[nH]nc(-c2ccccn2)n1/N=C/c1ccc(Br)s1	–	–	–	·	–	26
COC(=O)NC(=S)Nc1ccc(Oc2ccc(Cl)cc2Cl)c(Cl)c1	–	–	–	–	–	11
CC(NC(=S)Nc1ccccc1Cl)C(c1cccs1)N1CCCC1 (stereo not given)	–	–	–	–	84.2	–
COc1cc2cc(/C=C/C(=O)c3ccco3)c(Cl)nc2cc1OC	–	–	–	·	76	–
CN(C)S(=O)(=O)c1cccc(NC(=O)CSc2nc3ccccc3n2-c2ccccc2)c1	–	–	–	–	–	–
